Assay outcomes deposited in PubChem by several laboratories.
NR2E3 ag-1: NR2E3 agonists in two-hybrid cells, primary screen, cell-based, luminescence, CHO-S, Gal4-NCOR/VP16-NR2E3. inhibition of corepressor binding, % at 3.98 µM. Photoreceptor-specific nuclear receptor (Homo sapiens), Q9Y5X4. 360,000 tested, 0.35% active. luciferase;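 active = inhibition above the mean of all tested compounds plus 3 SD, cut at about 70% in these data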;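 note: 0% = DMSO with NR2E3 transfected cells and 100% = cells lacking NR2E3 construct; higher means lower luciferase signal from less NR2E3 corepressor binding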
Target sequence (Q9Y5X4 whole entry, looked up, the tested form may be a part): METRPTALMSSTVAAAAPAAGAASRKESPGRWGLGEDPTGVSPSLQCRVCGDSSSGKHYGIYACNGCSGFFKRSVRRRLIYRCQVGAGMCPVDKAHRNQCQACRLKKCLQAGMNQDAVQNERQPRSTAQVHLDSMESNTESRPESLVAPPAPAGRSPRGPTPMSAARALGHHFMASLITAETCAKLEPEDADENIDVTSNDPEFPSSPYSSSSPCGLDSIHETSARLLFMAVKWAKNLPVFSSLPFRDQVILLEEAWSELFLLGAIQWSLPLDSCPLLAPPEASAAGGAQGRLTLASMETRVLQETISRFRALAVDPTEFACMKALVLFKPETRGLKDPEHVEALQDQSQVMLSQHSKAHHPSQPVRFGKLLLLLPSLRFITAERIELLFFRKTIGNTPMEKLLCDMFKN
GalR3 antagonist: GalR3 antagonists in HEK293 cells, primary screen, cell-based, fluorescence readout; HEK293 GalR3-CNG cAMP membrane potential fluorescence; galR3 body fused to GalR1 C-terminus; inhibition, % at 3 µM; 360,000 tested, 0.44% active; AID 651719, 2012;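 active = inhibition above the screen-wide average plus 3 SD, cut at about 13% in these data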;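 note: forskolin and galanin both at EC90 stimulate the cells; cAMP rise reported by CNG channel membrane potential dye signal; 0% = forskolin plus galanin with DMSO and 100% = forskolin alone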
Target sequence (O60755 1-299 limits assumed): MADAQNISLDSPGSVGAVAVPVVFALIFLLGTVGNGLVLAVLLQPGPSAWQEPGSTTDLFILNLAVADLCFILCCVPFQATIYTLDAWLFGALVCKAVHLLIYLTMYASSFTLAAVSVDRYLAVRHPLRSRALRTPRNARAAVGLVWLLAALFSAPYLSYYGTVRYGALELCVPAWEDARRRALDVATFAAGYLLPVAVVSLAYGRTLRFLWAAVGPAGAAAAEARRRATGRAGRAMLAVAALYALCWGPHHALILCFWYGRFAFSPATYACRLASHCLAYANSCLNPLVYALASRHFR
bovine MsrA act: bovine MsrA enzyme activators, primary screen, biochemical, absorbance, HTS | activation, % at 10.6 µM | purified bovine MsrA, absorbance read-out | AID 602163, 2012 | 360,000 tested, 0.3% active; in the data active = activation above about 7.5%;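 note: 0% = vehicle and 100% = reference activator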
NR2E3 ag-2: inhibitors of NR2E3-RetCOR corepressor binding, primary screen, NR2E3 agonist project, biochemical, TR-FRET, GST-NR2E3, biotin-RetCOR; Photoreceptor-specific nuclear receptor (Homo sapiens), Q9Y5X4; 1536-well; inhibition of corepressor binding, % at 4.78 µM; 320,000 tested, 0.12% active; AID 2300, 2010;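 active = percent inhibition above the cutoff of mean plus 3 SD of all tested compounds, set per screening campaign, cut at about 20% in these data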;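 note: 0% = DMSO wells and 100% = biotin wells as full block of FRET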
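Material: NR2E3–RetCOR corepressor complex / Amount: 1.35 nM GST-NR2E3 / Medium: Tris pH 7.5 / Compound: single nominal compound dose of 4.8 µM / Incubation: 5 h at 4 °C / Technique: TR-FRET, Eu(K)-anti-GST donor, streptavidin-D2 acceptor, ex 340, em 617/671 nm / Read-out basis: percent loss of FRET ratio relative to control wells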
NadD block: inhibitors of S. aureus NadD, primary screen, biochemical, colorimetric, uHTS; AID 602399, 2012; Nicotinate-nucleotide adenylyltransferase NadD (Staphylococcus aureus N315); 360,000 tested, 0.78% active; inhibition, % at 20 µM; purified NadD enzyme, colorimetric absorbance read-out; in the data active = inhibition above about 26%
MsrA inh: bovine MsrA enzyme inhibitors, primary screen, biochemical, absorbance, HTS | purified bovine MsrA, absorbance read-out | 360,000 tested, 0.75% active | inhibition, % at 15.5 µM; in the data active = inhibition above about 4.5%;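 note: 0% = vehicle wells with enzyme and 100% = reference inhibitor wells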
NR2E3 ag confirm: NR2E3 agonist confirmation in cells, cell-based, luminescence, CHO-S two-hybrid; shares compounds with NR2E3 ag-1; CHO-S mammalian two-hybrid NR2E3-NCOR, luciferase luminescence; inhibition, % at 3.98 µM; 2,300 tested, 51% active;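 active = average inhibition above a cutoff equal to the mean inhibition of all tested compounds plus one SD, cut at about 70% in these data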;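 note: 0% = DMSO in NR2E3 cells and 100% = DMSO in cells lacking NR2E3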
GAL4-VP16 luc: GAL4-VP16 reporter modulators, confirmation, counter-screen for NR2E3 agonist project, cell-based, luminescence, CHO-S, high throughput | shares compounds with NR2E3 ag-1 | CHO-S GAL4-VP16 luciferase reporter | inhibition, % at 3.98 µM | 2,300 tested, 29% active | AID 624379, 2012;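 active = mean inhibition above a cutoff equal to the average over all tested compounds plus one standard deviation, cut at about 70% in these data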;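 note: luciferase from a UAS reporter driven by GAL4-VP16 transactivation; 0% = DMSO with VP16-transfected cells and 100% = DMSO with cells lacking VP16; higher means less reporter light so more repression of VP16 activity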
Starred values were filed as active, the others as inactive; · = not tested or not shown. Most compounds without a hit are left out; they make up all but 2.5% or so of the library.

SMILES	NR2E3 ag-1	GalR3 antagonist	bovine MsrA act	NR2E3 ag-2	NadD block	MsrA inh	NR2E3 ag confirm	GAL4-VP16 luc
c1ccc(-c2csc(Nc3ccc4c(c3)OCCO4)n2)cc1	-133.6	-2.6	-3.8	-0.6	7.0	0.6	·	·
Cc1cc(C(=O)NNc2ccc(Cl)cc2)no1	64.3	-4.7	-3.6	1.5	0.8	0.1	33.9	6.0
Cc1occc1C(=O)NNC(=O)c1ccccc1F	-5.3	-5.2	-11.0	3.1	3.0	-0.8	·	·
COc1cnc(-c2ccccn2)nc1Oc1ccc(F)cc1F	43.7	-3.7	-0.5	4.0	2.1	0.1	·	·
CCc1c(C)nc(SC/C=C/c2ccccc2)[nH]c1=O	83.4*	·	-1.5	-1.5	-4.8	·	41.4	43.4
CCOc1ccc(N(C)S(=O)(=O)c2cc(-c3cc(C)no3)ccc2OC)cc1	-25.1	-10.3	-2.5	-1.7	-11.0	0.6	·	·
CC(C)OC(=O)CSc1nnc(CNc2ccc(Cl)cc2)n1Cc1ccccc1	72.6*	-6.7	-1.1	1.6	12.1	-2.0	42.4	62.6
COc1ccc2cc(C(C)C(=O)Nc3cccc(S(=O)(=O)N(C)C)c3)ccc2c1 (stereo unspecified)	48.0	-6.9	-0.5	3.7	-2.1	-0.2	32.4	41.6
O=S(=O)(c1ccc2c(c1)OCCO2)N1CCC(n2nnc3cc(C(F)(F)F)ccc32)CC1	52.0	-1.2	-0.4	4.2	-7.0	0.0	42.0	17.8
CCC1(OC(=O)CN(C)C)C(=O)OCc2c1cc1n(c2=O)Cc2cc3c(N)cccc3nc2-1 (stereo unspecified)	66.4	·	-1.4	·	7.4	·	83.8*	25.8
CN(C)c1cccc(C(=O)Nc2cc(C(F)(F)F)ccc2-n2cnc3ccccc32)c1	1.6	1.2	-5.3	2.5	-7.0	0.8	·	·
CN1CCN(C(=O)c2cccc(-c3cnc4cnc(-c5ccccc5Oc5ccccc5)cn34)c2)CC1	49.3	-10.0	-0.3	·	3.1	-0.8	70.5*	19.8
CCC(CO)Oc1cc(NC(=O)c2cccc(Cl)c2)c2ncn(C(C)C)c2c1 (stereo unspecified)	-15.7	0.7	-1.4	2.0	2.2	2.0	·	·
CCCC(=O)NC(NC1CCS(=O)(=O)C1)C(Cl)(Cl)Cl (stereo unspecified)	-13.4	-7.3	-10.1	2.3	-5.6	-1.0	·	·
COc1ccc(CCNc2ncnc3c2oc2ccccc23)cc1OC	89.7*	-0.6	-6.8	1.4	-8.6	-0.5	96.7*	86.5*
OC(c1cccc(OCc2ccccc2)c1)c1nnc(-c2ccccc2)o1 (stereo unspecified)	87.3*	-5.5	-2.9	2.1	-16.7	0.0	91.7*	75.5*
CC(C)c1nc2sc3c(=S)nc[nH]c3c2c2c1CCC2	8.5	-3.6	-5.4	4.9	9.3	-0.4	·	·
COc1ccc(NC(=O)CCCN2C(=O)C(c3ccccc3)Oc3cccnc32)cc1OC (stereo unspecified)	-42.5	-7.4	0.2	-1.8	-2.8	0.6	·	·
CCCCCC(=O)Nc1ccc(Cc2ccncc2)cc1	-25.8	-3.0	2.8	2.4	0.3	0.5	·	·
O=C(C=P(c1ccccc1)(c1ccccc1)c1ccccc1)c1ccccc1-c1ccccc1C(=O)C=P(c1ccccc1)(c1ccccc1)c1ccccc1	98.4*	33.4*	-9.5	·	55.8*	-1.2	99.5*	87.4*
C/C(=N\NC(=S)NCc1ccccc1)c1ccccc1	56.4	-0.7	-3.5	1.2	1.3	0.6	-35.7	-39.6
CCOc1cc(CNCCc2ccc(S(N)(=O)=O)cc2)ccc1OCc1ccc(Cl)cc1	52.1	-8.2	-0.9	-5.3	9.0	-0.4	44.1	30.4
Cc1cccc2cc3c(N)c(C(=O)Nc4ccc(N5CCOCC5)cc4)sc3nc12	-6.6	0.1	-2.5	0.7	-10.0	-1.5	·	·
Cc1ccc(S(=O)(=O)N2CCN(c3ncnc4sccc34)CC2)cc1C	105.2*	-3.9	-3.2	·	4.4	0.9	91.2*	78.9*
O=C(Nc1nnc(Cc2ccc(Cl)cc2)s1)c1ccco1	-44.6	-1.8	-7.1	3.6	-3.3	0.5	·	·
SMILES	NR2E3 ag-1	GalR3 antagonist	bovine MsrA act	NR2E3 ag-2	NadD block	MsrA inh	NR2E3 ag confirm	GAL4-VP16 luc
Cn1c(=O)c2c(ncn2CC(=O)N/N=C/c2ccco2)n(C)c1=O	-1.2	-10.5	-6.7	0.6	-1.8	1.5	·	·
CC/C=C/C(=O)N1CC2(CC(c3cccc(NC(=O)CCCCC)c3)=NO2)C[C@H]1C(N)=O (stereo partly specified)	8.7	3.2	-1.8	0.6	1.0	0.1	·	·
CCOc1ccc(/C(CCC(=O)O)=N/NC(=S)NCCc2ccccc2)cc1	52.6	2.2	-8.0	0.7	7.4	1.3	-4.2	-2.1
CCOC(=O)NC(=O)COC(=O)c1ccc(Sc2ncn[nH]2)c([N+](=O)[O-])c1	-12.3	-3.7	-4.2	-0.2	2.7	2.8	·	·
COc1ccc(S(=O)(=O)Nc2ccc(Cc3ccncc3)cc2)cc1C	61.2	·	-3.0	1.5	2.7	·	47.0	49.5
OCCCNc1cc(-c2ccnc(Nc3cccc(Cl)c3)n2)ccn1	99.4*	-9.5	0.6	-0.3	-5.2	0.3	100.0*	95.0*
C[C@H](O)C#Cc1cnc2c(c1)C(=O)N([C@H](C)CO)C[C@@H](C)[C@H](CN(C)C(=O)Nc1ccc(C(F)(F)F)cc1)O2	5.3	-3.6	-1.7	·	11.2	-0.8	·	·
COc1ccc(/C=N/Nc2nc(-c3cccnc3)nc3ccccc23)cc1OC	1.4	0.0	-3.4	3.2	-2.3	1.4	·	·
O=C(O)COc1c(-c2ccco2)oc2ccccc2c1=O	9.7	-3.5	-4.0	-1.3	2.3	3.3	·	·
COc1ccc(NS(=O)(=O)c2cccc(C(=O)OCC(=O)N3CCN(c4ccc(OC)cc4)CC3)c2)cc1	63.4	0.9	-2.2	1.8	-1.5	-1.2	28.0	50.3
COc1ccccc1NC(=S)Nc1ccccc1F	-14.2	-2.7	-0.6	-1.0	2.0	1.0	·	·
COc1ccccc1-c1noc(CCCC(=O)NC2CCCC2)n1	-23.4	-8.4	-2.8	1.9	-6.5	-1.4	·	·
Cc1ccc(S(=O)(=O)N2[C@@H](c3ccc(C(C)(C)C)cc3)C(C(=O)O)=CC[C@H]2c2cccs2)cc1	51.4	-2.2	-7.2	·	5.1	0.5	-4.5	-5.5
O=C1CSc2ccccc2N1	-30.3	-2.5	-0.8	·	1.9	-0.4	·	·
Cc1ccc([C@@H]2CC=C(C(=O)O)[C@H](c3ccc(Br)cc3)N2S(=O)(=O)c2ccc(C)cc2)cc1	63.6	-5.9	1.1	·	10.2	-0.4	24.7	3.9
